According to ChEMBL document CHEMBL1649418, “Pyrimidine derivatives as potent and selective A3 adenosine receptor antagonists” (J Med Chem, 2011):

How the values were obtained:
Type in all cases: cell-based
Adenosine receptor A2a [1] = target: T1, Adenosine receptor A2a (Homo sapiens, UniProt P29274); experiment: Displacement of [3H][…] from human adenosine A2A receptor expressed in human HeLa cells by liquid scintillation counting
Summary of the method: (§1)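 Nonspecific binding was defined with 50 μM NECA. Filters were washed four times with ice-cold buffer, then counted by scintillation. Ki (Cheng–Prusoff) is mean ± SEM, n=3; % displacement at 0.1 μM is n=2.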

Adenosine receptor A3 = target: T2, Adenosine receptor A3 (Homo sapiens, UniProt P0DMS8); experiment: Displacement of [3H]NECA from human adenosine A3 receptor expressed in human HeLa cells by liquid scintillation counting; details: read-out: Ki
T2 sequence (P0DMS8 whole entry): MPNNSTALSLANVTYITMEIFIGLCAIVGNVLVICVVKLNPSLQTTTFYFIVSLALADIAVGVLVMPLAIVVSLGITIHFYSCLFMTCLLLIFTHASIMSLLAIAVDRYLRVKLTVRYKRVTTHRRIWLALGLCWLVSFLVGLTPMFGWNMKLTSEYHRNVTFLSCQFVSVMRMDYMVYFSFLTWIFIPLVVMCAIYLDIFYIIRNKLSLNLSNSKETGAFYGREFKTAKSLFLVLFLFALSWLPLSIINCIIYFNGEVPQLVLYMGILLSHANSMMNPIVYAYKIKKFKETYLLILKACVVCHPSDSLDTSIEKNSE
Summary of the method: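 HeLa membranes (90 μg) carrying hA3AR were incubated with [3H]NECA (30 nM) at 25 °C for 180 min, with six concentrations from 0.1 nM to 1 μM. Nonspecific binding was defined with 100 μM R-PIA. Filters were washed six times and counted by scintillation.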

Adenosine receptor A2b = target: T3, Adenosine receptor A2b (Homo sapiens, UniProt P29275); experiment: Displacement of [3H]DPCPX from human adenosine A2B receptor expressed in HEK293 cells by liquid scintillation counting
T3 sequence (P29275 whole entry): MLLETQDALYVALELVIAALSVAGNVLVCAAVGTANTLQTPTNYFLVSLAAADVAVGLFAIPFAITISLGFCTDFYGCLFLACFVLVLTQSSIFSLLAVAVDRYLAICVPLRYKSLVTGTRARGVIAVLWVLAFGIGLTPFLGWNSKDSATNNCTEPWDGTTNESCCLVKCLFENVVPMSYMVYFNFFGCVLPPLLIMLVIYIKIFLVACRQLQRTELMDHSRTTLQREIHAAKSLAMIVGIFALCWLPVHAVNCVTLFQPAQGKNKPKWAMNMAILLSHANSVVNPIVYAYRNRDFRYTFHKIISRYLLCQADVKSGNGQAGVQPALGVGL
Summary of the method: (§2)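 HEK-293 membranes (18 μg) were incubated with [3H]DPCPX (35 nM) at 25 °C for 30 min, with six concentrations from 0.1 nM to 1 μM. Nonspecific binding was defined with 400 μM NECA. Filters were washed six times with ice-cold buffer and counted by scintillation. Ki (Cheng–Prusoff) is mean ± SEM, n=3; % displacement at 0.1 μM is n=2.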

Adenosine receptor A1 = target: T4, Adenosine receptor A1 (Homo sapiens, UniProt P30542); experiment: Displacement of [3H]DPCPX from human adenosine A1 receptor expressed in CHO cells by liquid scintillation counting
T4 sequence (P30542 whole entry): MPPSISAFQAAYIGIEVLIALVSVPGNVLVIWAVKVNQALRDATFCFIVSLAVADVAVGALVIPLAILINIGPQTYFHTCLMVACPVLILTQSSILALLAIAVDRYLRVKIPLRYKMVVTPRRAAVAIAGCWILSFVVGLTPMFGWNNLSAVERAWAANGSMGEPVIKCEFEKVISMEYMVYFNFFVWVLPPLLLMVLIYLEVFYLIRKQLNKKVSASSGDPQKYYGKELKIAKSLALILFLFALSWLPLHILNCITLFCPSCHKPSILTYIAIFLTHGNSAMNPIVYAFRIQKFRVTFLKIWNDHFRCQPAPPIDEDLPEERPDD
Summary of the method: (§3)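 Transfected CHO cell membranes (15 μg) were incubated with [3H]DPCPX at 25 °C for 60 min, with six test concentrations from 0.1 nM to 1 μM. Nonspecific binding was defined with 10 μM R-PIA. Filters were washed four times with ice-cold buffer before scintillation counting. Ki (Cheng–Prusoff) is mean ± SEM, n=3; % displacement at 0.1 μM is n=2.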

[2] = target: T5, Adenosine receptor A2b (Homo sapiens) (UniProt P29275); experiment: Displacement of [3H]DPCPX from human adenosine A2B receptor expressed in HEK293 cells at 0.1 uM by liquid scintillation counting; summary of the method: as §2
T5 sequence (whole entry): T3 sequence (P29275 whole entry)

[3] = target: T6, Adenosine receptor A1 (Homo sapiens) (UniProt P30542); experiment: Displacement of [3H]DPCPX from human adenosine A1 receptor expressed in CHO cells at 0.1 uM by liquid scintillation counting; summary of the method: as §3
T6 sequence (whole entry): T4 sequence (P30542 whole entry)

[4] = target: T7, Adenosine receptor A3 (Homo sapiens) (UniProt P0DMS8); experiment: Displacement of [3H]NECA from human adenosine A3 receptor expressed in human HeLa cells at 0.1 uM by liquid scintillation counting
T7 sequence (whole entry): T2 sequence (P0DMS8 whole entry)
Summary of the method: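 HeLa membranes (90 μg) carrying hA3AR were incubated with [3H]NECA (30 nM) at 25 °C for 180 min, with six concentrations from 0.1 nM to 1 μM. Nonspecific binding was defined with 100 μM R-PIA. Filters were washed six times and counted by scintillation. Ki (Cheng–Prusoff) is mean ± SEM, n=3; % displacement at 0.1 μM is n=2.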

Adenosine receptor A2a [5] = target: T1, Adenosine receptor A2a; experiment: Displacement of [3H][…] from human adenosine A2A receptor expressed in human HeLa cells at 0.1 uM by liquid scintillation counting; summary of the method: as §1

T1 sequence (P29274 whole entry): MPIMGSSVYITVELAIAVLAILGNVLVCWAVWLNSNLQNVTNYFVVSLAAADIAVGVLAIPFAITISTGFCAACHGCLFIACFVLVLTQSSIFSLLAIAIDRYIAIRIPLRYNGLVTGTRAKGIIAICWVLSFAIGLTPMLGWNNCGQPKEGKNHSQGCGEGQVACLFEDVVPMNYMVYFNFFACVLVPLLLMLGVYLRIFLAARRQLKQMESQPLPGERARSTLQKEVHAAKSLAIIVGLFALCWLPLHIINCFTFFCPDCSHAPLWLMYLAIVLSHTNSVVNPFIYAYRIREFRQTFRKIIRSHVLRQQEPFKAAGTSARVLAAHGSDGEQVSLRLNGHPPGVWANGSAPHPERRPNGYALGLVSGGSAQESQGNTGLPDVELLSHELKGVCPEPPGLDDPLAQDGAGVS

SMILES	Ki (Adenosine receptor A2a [1]) [nM]	Ki (Adenosine receptor A3) [nM]	Ki (Adenosine receptor A2b) [nM]	Ki (Adenosine receptor A1) [nM]	inhibition [2] [%]	inhibition [3] [%]	inhibition [4] [%]	inhibition (Adenosine receptor A2a [5]) [%]
CCC(=O)Nc1cc(-c2ccc3c(c2)OCO3)nc(-c2ccc3c(c2)OCO3)n1	2540	14.5	1670	5.28				
CCCC(=O)Nc1cc(-c2ccco2)nc(-c2ccco2)n1	5.7	9.9	16.4	7.8				
CC(=O)Nc1cc(-c2ccc3c(c2)OCO3)nc(-c2ccc3c(c2)OCO3)n1	3350	3.3		17.7	2			
CCCC(=O)Nc1cc(-c2ccccc2F)nc(-c2ccccc2F)n1	142	135		18.7	9			
CC(=O)Nc1cc(-c2ccc(F)cc2)nc(-c2ccc(F)cc2)n1	1330	16.7			1	15		
CCC(=O)Nc1cc(-c2ccccc2F)nc(-c2ccccc2F)n1	103	160		31.6	16			
CCCC(=O)Nc1cc(-c2ccoc2)nc(-c2ccoc2)n1	544			65.1	1		3	
CC(=O)Nc1cc(-c2ccsc2)nc(-c2ccsc2)n1	39.8	20.2			16	13		
CCCC(=O)Nc1cc(-c2ccccc2OC)nc(-c2ccccc2OC)n1		110		41.3	3			14
CCCC(=O)Nc1nc(-c2ccccc2F)cc(-c2ccccc2F)n1	647			23.5	6		15	
CC(=O)Nc1cc(-c2ccoc2)nc(-c2ccoc2)n1	74	10.1	302			1		
CC(=O)Nc1cc(-c2ccccc2)nc(-c2ccccc2)n1	255	12.1		31.2	19			
CC(=O)Nc1cc(-c2ccccc2F)nc(-c2ccccc2F)n1	73.8	18.1			21	17		
CCC(=O)Nc1cc(-c2ccc(C)cc2)nc(-c2ccc(C)cc2)n1		18.3		36.9	2			1
CCC(=O)Nc1cc(-c2cccs2)nc(-c2cccs2)n1	114	21.8		32.9	17			
CCC(=O)Nc1nc(-c2ccc3c(c2)OCO3)cc(-c2ccc3c(c2)OCO3)n1		127		535	1			16

SMILES	Ki (Adenosine receptor A2a [1]) [nM]	Ki (Adenosine receptor A3) [nM]	Ki (Adenosine receptor A2b) [nM]	Ki (Adenosine receptor A1) [nM]	inhibition [2] [%]	inhibition [3] [%]	inhibition [4] [%]	inhibition (Adenosine receptor A2a [5]) [%]
CCCC(=O)Nc1nc(-c2ccc3c(c2)OCO3)cc(-c2ccc3c(c2)OCO3)n1		751		678	1			8
CCCC(=O)Nc1nc(-c2cccs2)cc(-c2cccs2)n1	201			255	3		24	
CCCC(=O)Nc1cc(-c2ccc3c(c2)OCO3)nc(-c2ccc3c(c2)OCO3)n1		59		9.7	16			22
CC(=O)Nc1cc(-c2cccs2)nc(-c2cccs2)n1	24.6	8			23	19		
CCCC(=O)Nc1cc(-c2ccsc2)nc(-c2ccsc2)n1				65.1	21		11	23
CCC(=O)Nc1cc(-c2ccccc2OC)nc(-c2ccccc2OC)n1		23.2		113	7			22
CCC(=O)Nc1cc(-c2ccc(F)cc2)nc(-c2ccc(F)cc2)n1	429	12.1		83.9	1			
CCCC(=O)Nc1cc(-c2ccc(F)cc2)nc(-c2ccc(F)cc2)n1	1830	34.8		82.3	2			
CCCC(=O)Nc1cc(-c2ccccc2)nc(-c2ccccc2)n1	103	171		19.5	1			
CCCC(=O)Nc1cc(-c2cccs2)nc(-c2cccs2)n1	153	23		33.3	8			
CCCC(=O)Nc1nc(-c2ccc(C)cc2)cc(-c2ccc(C)cc2)n1		131		3760	10			2
CCCC(=O)Nc1nc(-c2ccc(SC)cc2)cc(-c2ccc(SC)cc2)n1					2	3	3	7
CCCC(=O)Nc1cc(-c2ccc(C(F)(F)F)cc2)nc(-c2ccc(C(F)(F)F)cc2)n1					6	3	12	1
CCCC(=O)Nc1nc(-c2ccoc2)cc(-c2ccoc2)n1					0	11	21	17
CCCC(=O)Nc1nc(-c2ccsc2)cc(-c2ccsc2)n1	4570			85.7	12		2	
